Laboratory results as given in ChEMBL document CHEMBL4765343, “Design and synthesis of novel SCM-198 analogs as cardioprotective agents: Structure-activity relationship studies and biological evaluations” (Eur J Med Chem, 2020).
Activity calls are given as the source filed them. The calls are words filed in the database; no cut-off is given here.

Assays:
[1] = system: H9c2; test: Antioxidant activity in rat H9c2 cells assessed as protection against H2O2-induced hypoxic injury by measuring cell viability at 1 uM preincubated for 4 hrs followed by H2O2 stimulation for 1 hr by MTT assay relative to control; format: functional
Procedure, shortened: (§1)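 H9c2 cells at 1 × 10^5 cells/mL, 100 μL per well in triplicate, left 18 h. Compound diluted in DMSO; DMSO alone as negative control. 4 h pretreatment, then 400 nM H2O2 for 1 h. Medium removed and MTT added for 2-4 h, formazan dissolved in DMSO, absorbance at 570 nm. Medium-only wells gave the blank.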

[2] = system: H9c2; test: Antioxidant activity in rat H9c2 cells assessed as protection against H2O2-induced hypoxic injury by measuring cell viability at 10 uM preincubated for 4 hrs followed by H2O2 stimulation for 1 hr by MTT assay relative to control; format: functional; procedure, shortened: as §1
[3] = system: H9c2; test: Antioxidant activity in rat H9c2 cells assessed as protection against H2O2-induced hypoxic injury by measuring cell viability preincubated for 4 hrs followed by H2O2 stimulation for 1 hr by MTT assay relative to control; format: functional; settings: time 5 hrs, read-out: ED50 (the source's name)
Procedure, shortened: (§2)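 ED50 taken from log dose against % viability. Viability also reported at the EC50 concentration. Means ± SEM from three independent experiments.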

[4] = system: H9c2; test: Antioxidant activity in rat H9c2 cells assessed as protection against H2O2-induced hypoxic injury by measuring cell viability at ED50 concentration preincubated for 4 hrs followed by H2O2 stimulation for 1 hr by MTT assay relative to control; format: functional; settings: time 5 hrs; procedure, shortened: as §2
[5] = system: H9c2; test: Antiapoptotic activity in rat H9c2 cells assessed as restoration of H2O2-induced bcl-2 downregulation at 10 uM preincubated for 4 hrs followed by H2O2 stimulation for 1 hr by Western blotting analysis; format: functional, cell-based; settings: time 5.0 hrs
Procedure, shortened: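 Serum-starved (12 h) H9c2 cells were pretreated 4 h, then exposed to 500 nM H2O2 in DMEM for 1 h. Lysis on ice with protease/phosphatase inhibitors, then 13,000 g at 4 °C for 15 min. 20 μg protein run on 8-12% SDS-PAGE and blotted to PVDF. Probed overnight at 4 °C for caspase-3, pro-caspase-3, Bcl-2 and GAPDH, with chemiluminescent detection.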

[6] = system: H9c2; test: Cytoprotective activity against H2O2-induced injury in rat H9c2 cells assessed as reduction in LDH release at 10 uM preincubated for 4 hrs followed by H2O2 stimulation for 1 hr by LDH assay; format: functional, cell-based; settings: time 5.0 hrs
Procedure, shortened: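 Cells at 5 × 10^4 per well in triplicate, 18 h, then 4 h compound and 1 h H2O2. Model wells had H2O2 without compound; controls had DMSO. 50 μL medium mixed with 2X LDH assay buffer, kept in the dark at 22-25 °C for 10-30 min, read at 490-520 nm. Activity blank-subtracted, normalised to BCA protein of the lysed cells, and expressed relative to model wells.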

`N=C(N)NCCCCO` was tested, and the Activity [1] was 46.8% and the Activity [2] was 51.4%.

`COc1cc(/C=C/C(=O)OCCCCNC(=N)N)cc(OC)c1OC` showed an Activity [1] of 55.4% and an Activity [2] of 61.4%.

`COc1ccc(OC)c(C(=O)OCCCCNC(=N)N)c1` showed an Activity [1] of 53.3% and an Activity [2] of 57.7%.

Work on `N=C(N)NCCCCOC(=O)c1c(F)cc(F)cc1F` yielded an Activity [1] of 69.6% and an Activity [2] of 60.7%.

For `COc1cc(C(=O)OCC2CCN(C(=N)N)CC2)cc(OC)c1OC(C)=O`, the Activity [1] was 42.7% and the Activity [2] was 47%.

`COc1cc(OC)c(C(=O)OCCCCNC(=N)N)c(OC)c1` was tested, and the Activity [1] was 55.2% and the Activity [2] was 53.4%.

With `CC(=O)Oc1ccc(C(=O)OCCCCNC(=N)N)cc1` the Activity [1] was 57.8% and the Activity [2] was 52.7%.

For `COc1cc(C(=O)OCCCCNC(=N)N)ccc1OC(C)=O`, the Activity [1] was 63.4% and the Activity [2] was 56.4%.

Molecule `COc1cc(C(=O)OCCCCCNC(=N)N)cc(OC)c1O` has an Activity [1] of 58.9% and an Activity [2] of 50.1%.

With `COc1cc(C(=O)OCCCNC(=N)N)cc(OC)c1O` the Activity [1] was 50.1% and the Activity [2] was 55.2%.

With `COc1cc(C(=O)OCCCCCCNC(=N)N)cc(OC)c1O` the Activity [1] was 53.4% and the Activity [2] was 58.9%.

In the case of `COc1cc(C(=O)OCCCN(C)C)cc(OC)c1O`, the Activity [1] is reported as 55.2% and the Activity [2] is reported as 61.7%.

In the case of `COc1cc(C(=O)OCCOCCNC(=N)N)cc(OC)c1O`, the EC50 [3] is reported as 151 nM, the Activity [4] is reported as 58.8% and the Activity [5] is reported as “inactive”. The Activity [1] was 63.4% and the Activity [2] was 69.8%.

For `COc1cc(C(=O)OCCN(C)C)cc(OC)c1O`, the Activity [1] was 47.8% and the Activity [2] was 48.5%.

With `COc1cc(C(=O)OCCN2CCOCC2)cc(OC)c1O` the Activity [1] was 52.3% and the Activity [2] was 50.5%.

For `Cc1cccc(C(=O)OCCCCNC(=N)N)c1`, the EC50 [3] was 156 nM, the Activity [4] was 57.4% and the Activity [1] was 64.4%. For the same molecule, the Activity [6] was “inactive” and the Activity [2] was 65.8%.

`COc1ccc(C(=O)OCCCCNC(=N)N)cc1` gave an Activity [1] of 61.2% and an Activity [2] of 58.6%.
